ChEMBL document CHEMBL4732196, “Structural optimization towards promising β-methyl-4-acrylamido quinoline derivatives as PI3K/mTOR dual inhibitors for anti-cancer therapy: The in vitro and in vivo biological evaluation” (Eur J Med Chem, 2021)
Calls of active or inactive are those of the source. The calls are words filed in the database; no cut-off is given here.

Experiments:
[1] = test system: U-87 MG; assay: Growth inhibition of human U87MG cells after 72 hrs by sulforhodamine B assay; assay type: functional, U-87MG ATCC
[2] = target: T1, Serine/threonine-protein kinase mTOR (Homo sapiens, UniProt P42345); assay: Inhibition of recombinant human N-terminal FLAG-tagged mTOR (1362 to end amino acids) using ULight-4E-BP1 as substrate incubated for 1 hr by LANCE Ultra assay
[3] = test system: PC-3; assay: Growth inhibition of human PC3 cells after 72 hrs by sulforhodamine B assay; assay type: functional
[4] = target: Phosphatidylinositol 4,5-bisphosphate 3-kinase catalytic subunit alpha isoform (Homo sapiens, UniProt P42336); assay: Inhibition of recombinant human PI3Kalpha using PIP2 as substrate incubated for 1 hr by kinase-glo luminescent assay
Phosphatidylinositol 4,5-bisphosphate 3-kinase catalytic subunit alpha isoform, sequence (P42336 whole entry, canonical isoform): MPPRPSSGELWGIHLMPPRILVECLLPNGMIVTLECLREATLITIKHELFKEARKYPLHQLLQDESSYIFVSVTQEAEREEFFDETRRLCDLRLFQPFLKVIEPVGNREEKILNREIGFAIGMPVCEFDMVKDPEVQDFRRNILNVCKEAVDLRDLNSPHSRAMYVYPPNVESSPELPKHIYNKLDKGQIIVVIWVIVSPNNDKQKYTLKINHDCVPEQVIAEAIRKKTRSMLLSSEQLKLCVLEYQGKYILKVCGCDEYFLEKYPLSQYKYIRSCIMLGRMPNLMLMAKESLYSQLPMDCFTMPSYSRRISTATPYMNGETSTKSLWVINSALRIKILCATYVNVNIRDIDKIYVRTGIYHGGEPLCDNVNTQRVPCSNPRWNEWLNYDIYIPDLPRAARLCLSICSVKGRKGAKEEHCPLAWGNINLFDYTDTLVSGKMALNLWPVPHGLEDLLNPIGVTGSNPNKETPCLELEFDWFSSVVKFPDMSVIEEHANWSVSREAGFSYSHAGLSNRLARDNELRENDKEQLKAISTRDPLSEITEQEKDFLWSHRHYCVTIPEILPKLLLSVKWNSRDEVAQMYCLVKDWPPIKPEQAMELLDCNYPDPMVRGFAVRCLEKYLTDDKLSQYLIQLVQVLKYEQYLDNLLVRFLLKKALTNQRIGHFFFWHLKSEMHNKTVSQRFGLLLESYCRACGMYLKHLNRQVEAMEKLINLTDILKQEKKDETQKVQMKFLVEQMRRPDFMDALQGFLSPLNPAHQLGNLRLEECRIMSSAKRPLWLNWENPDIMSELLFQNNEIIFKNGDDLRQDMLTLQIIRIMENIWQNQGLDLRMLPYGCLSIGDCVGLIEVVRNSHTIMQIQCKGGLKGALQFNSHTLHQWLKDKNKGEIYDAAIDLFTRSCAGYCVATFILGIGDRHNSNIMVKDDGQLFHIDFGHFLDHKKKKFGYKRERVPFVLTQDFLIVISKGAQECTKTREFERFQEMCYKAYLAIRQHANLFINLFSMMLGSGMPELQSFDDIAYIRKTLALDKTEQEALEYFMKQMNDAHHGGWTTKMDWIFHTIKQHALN

[5] = target: T1, Serine/threonine-protein kinase mTOR; assay: Inhibition of mTOR in human U87MG cells assessed as suppression of phosphorylation of S6 ribosomal at 25 nM after 3 hrs by Western blot analysis; conditions: U87
[6] = test system: U87; assay: Inhibition of PI3K in human U87MG cells assessed as suppression of phosphorylation of AKT at Thr308 residue at 25 nM after 3 hrs by Western blot analysis; assay type: cell-based
Method in brief: (§1)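 U87MG cells seeded at 1×10^6 per well, incubated overnight at 37 °C, 5% CO₂, then treated at various concentrations for 3 h at 37 °C. Western blot for phospho-Akt (Ser473, Thr308), phospho-S6 (Ser235/236) and phospho-4E-BP1 (Thr37/46), with GAPDH as internal control. Bands quantified as mean ± SD, n = 3 biological replicates, versus untreated cells.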

[7] = test system: U87; assay: Inhibition of PI3K in human U87MG cells assessed as suppression of phosphorylation of AKT at Ser473 residue at 25 nM after 3 hrs by Western blot analysis; assay type: cell-based; method in brief: as §1
[8] = target: T1, Serine/threonine-protein kinase mTOR; assay: Inhibition of mTOR in human U87MG cells assessed as suppression of phosphorylation of S6 ribosomal at Ser235/236 residues at 25 nM after 3 hrs by Western blot analysis; assay type: cell-based; conditions: U87
Method in brief: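 U87MG cells were seeded at 1×10^6 per well and held overnight at 37 °C, 5% CO2. They were then exposed to a range of inhibitor concentrations for 3 h at 37 °C. Phospho-Akt (Ser473, Thr308), phospho-S6 (Ser235/236) and phospho-4E-BP1 (Thr37/46) were measured by Western blot with GAPDH as loading control. Bands were quantified as mean ± SD of 3 biological replicates against untreated cells.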

[9] = MRT(0 to infinity) in Sprague-Dawley rat at 5 mg/kg, po; assay type: ADME, organism-based; conditions: in vivo
Method in brief: (§2)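 Male Sprague-Dawley rats (n = 3) received a single 5 mg/kg oral gavage dose formulated as a suspension in 0.5% methylcellulose. Plasma concentration-time curves were recorded and mean PK parameters derived.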

[10] = MRT(0 to t) in Sprague-Dawley rat at 5 mg/kg, po; assay type: ADME, organism-based; conditions: in vivo; method in brief: as §2

COc1ncc(-c2ccc3nccc(/C(C)=C/C(=O)N4CCCC4)c3c2)cc1NS(=O)(=O)c1ccc(F)cc1F
GI50 [1]: 390 nM | IC50 [2]: 2.1 nM | GI50 [3]: 1160 nM | IC50 [4]: 1.2 nM

COc1ncc(-c2ccc3nccc(-c4ccnnc4)c3c2)cc1NS(=O)(=O)c1ccc(F)cc1F [OMIPALISIB]
inhibition [5]: Active | GI50 [1]: 220 nM | GI50 [3]: 250 nM | inhibition [6]: Active | inhibition [7]: Active | inhibition [8]: Active

COc1ncc(-c2ccc3nccc(/C(C)=C/C(=O)N4CCC(O)CC4)c3c2)cc1NS(=O)(=O)c1ccc(F)cc1F
GI50 [1]: 600 nM | IC50 [2]: 6.1 nM | GI50 [3]: 1080 nM | IC50 [4]: 1.4 nM

COc1ncc(-c2ccc3nccc(/C(C)=C/C(=O)N4CCOCC4)c3c2)cc1NS(=O)(=O)c1ccc(F)cc1F
GI50 [1]: 610 nM | IC50 [2]: 3.3 nM | GI50 [3]: 1670 nM | IC50 [4]: 1.1 nM

COc1ncc(-c2ccc3nccc(/C=C/C(=O)N4CCN(C)CC4)c3c2)cc1NS(=O)(=O)c1ccc(F)cc1F
MRT inf [9]: 2.59 h | GI50 [1]: 220 nM | IC50 [2]: 3.2 nM | GI50 [3]: 450 nM | IC50 [4]: 1.04 nM | MRT last [10]: 1.89 h

COc1ncc(-c2ccc3nccc(/C(C)=C\C(=O)N4CCOCC4)c3c2)cc1NS(=O)(=O)c1ccc(F)cc1F
GI50 [1]: > 10000 nM | IC50 [2]: 141 nM | GI50 [3]: 8020 nM | IC50 [4]: 23 nM

COc1ncc(-c2ccc3nccc(/C(C)=C/C(=O)N(C)CCO)c3c2)cc1NS(=O)(=O)c1ccc(F)cc1F
GI50 [1]: 380 nM | IC50 [2]: 1.7 nM | GI50 [3]: 290 nM | IC50 [4]: 1.5 nM
